Entries after “also recorded” stand apart in the source; their conditions may differ.
B1: MucB: competes for MucA binding and can inhibit this cleavage (protein, UniProt P38108 22-316, looked up)
Sigma factor AlgU regulatory …: ADASDWLNRLAEADRQNSFQGTFVYERNGSFSTHEIWHRVESDGAVRERLLQLDGARQEVVRVDGRTQCISGGLADQLADAQLWPVRKFDPSQLASWYDLRLVGESRVAGRPAVVLAVTPRDQHRYGFELHLDRDTGLPLKSLLLNEKGQLLERFQFTQLNTGAAPAEDQLQAGAECQVVGPAKADGEKTVAWRSEWLPPGFTLTRSFMRRSPVTPDPVACLTYGDGLARFSVFIEPLHGAMVGDARSQLGPTVVVSKRLQTDDGGQMVTVVGEVPLGTAERVALSIRPEAAAQK
B2: MucA: anti-sigma factor; free MucA as competitor of resin-bound MucA (protein, UniProt P38107 1-194, looked up)
Sigma factor AlgU negative …: MSREALQETLSAVMDNEADELELRRVLAACGEDAELRSTWSRYQLARSVMHREPTLPKLDIAAAVSAALADEAAPPKAEKGPWRMVGRLAVAASVTLAVLAGVRLYNQNDALPQMAQQGTTPQIALPQVKGPAVLAGYSEEQGAPQVITNSSSSDTRWHEQRLPIYLRQHVQQSAVSGTESALPYARAASLENR

What was measured:
[1] = test system: MucB; details: ref Lima et al., 2013; cited from earlier work
[2] = test system: AlgW (substrate 35S-MucA, inhibitor MucB); assay: AlgW cleavage of 35S-MucA in the presence of MucB; assay type: biochemical, Pseudomonas aeruginosa; details: for MucA cleavage level relative to WVF and AlgW alone (no MucB): Figs. 4B vs 4D, CupB5 peptide + WVF + MucB; for antagonism / relief of MucB inhibition in vitro: summary statement, WVF-activated AlgW cleavage of MucA with MucB
[3] = test system: MucB; assay: MucB oligomerization, gel-filtration chromatography; assay type: binding, Pseudomonas aeruginosa; details: Fig. S2
[4] = test system: AlgW (substrate 35S-MucA); assay: WVF-activated AlgW cleavage of 35S-MucA with or without CupB5 peptides; assay type: biochemical, Pseudomonas aeruginosa; details: Fig. 5C; GYYYTVV 300 μM, increasing WVF, fixed MucA (50 μM)
In short: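 Ni-NTA-purified AlgW (0.5 μM trimer) cleaved 35S-MucA (50 μM) across a range of WVF peptide concentrations, with or without CupB5 peptides (300 μM). Protease addition started the reactions; cold 10% TCA quenched them at timed points. Acid-soluble products were scintillation-counted against total radioactivity, and rates were divided by substrate and enzyme concentrations. Values were averages ± SEM (n=2), fitted to rate = basal + Vmax/(1 + (Kact/[peptide])h).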

[5] = test system: P. aeruginosa strain PAO1 and derivatives; assay: Alginate production and mucoid phenotype on plasmid overexpression of proteins; assay type: cell-based, Pseudomonas aeruginosa; details: Fig. 6A, 6B; for alginate production in PAO1-VE2 on plasmid-mediated overproduction: PAO1-VE2 (mucE overexpressed); for alginate production in PAO1-VE22 on plasmid-mediated overproduction: PAO1-VE22 (cupB5 overexpressed), 0.1% L-arabinose, 37°C, 24 h

Row | Molecule | MucA cleavage level relative to WVF and AlgW alone (no MucB) [2] | antagonism / relief of MucB inhibition in vitro [2] | alginate production in PAO1-VE2 on plasmid-mediated overproduction [5] | alginate production in PAO1-VE22 on plasmid-mediated overproduction [5] | further results
1 | Lipopolysaccharides |  |  |  |  | binding to MucB and displacement of MucA [1]: bind MucB and competitively displace MucA
2 | GYYYTVV | approximately one-third | antagonized MucB inhibition in vitro; also recorded: only partially relieve MucB inhibition in vitro |  |  | change in MucB elution / conversion of MucB dimers to tetramers [3]: no substantial change in elution during gel-filtration chromatography; also recorded: did not convert MucB dimers into tetramers; change in maximum rate of MucA cleavage on adding CupB5 peptide [4]: increased almost two-fold
3 | GYYYT | approximately one-third | did antagonize MucB inhibition in vitro; also recorded: only partially relieve MucB inhibition in vitro |  |  | potency and cooperativity of activation, GYYYT vs GYYYTVV ([2]; Fig. 4D, WVF 150 μM, MucB present): occurred at lower peptide concentrations and was less cooperative as judged by the Hill constant than activation by the GYYYTVV peptide
4 | B1 |  |  | decreased alginate production in PAO1-VE2 | plasmid-mediated MucB overproduction had this effect | 
5 | B2 |  |  | decreased alginate production in PAO1-VE2 | as did plasmid-mediated overproduction of MucA | 

Source: article PMC4116675 (Molecular microbiology, 2014)
